ChEMBL document CHEMBL1641429, “Synthesis and xanthine oxidase inhibitory activity of 7-methyl-2-(phenoxymethyl)-5H-[1,3,4]thiadiazolo[3,2-a]pyrimidin-5-one derivatives” (Bioorg Med Chem, 2011)

How the values were obtained:
[1] = Inhibition of microbial xanthine oxidase by spectrophotometry
Method in brief: (§1)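 Enzyme source: for line 2, supernatant of centrifuged rat liver homogenate stored at −80 °C; for line 1, commercial microbial XO run the same way. Mix of 50 mM potassium phosphate pH 7.5, 0.3 mM EDTA and enzyme. Reaction started with xanthine substrate plus test compound. Protein by Lowry, BSA standard.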

[2] = molecular target: Xanthine dehydrogenase/oxidase (Bos taurus, UniProt P80457); assay: Inhibition of bovine milk xanthine oxidase by spectrophotometry
Xanthine dehydrogenase/oxidase (Bos taurus, UniProt P80457), sequence (P80457 whole entry): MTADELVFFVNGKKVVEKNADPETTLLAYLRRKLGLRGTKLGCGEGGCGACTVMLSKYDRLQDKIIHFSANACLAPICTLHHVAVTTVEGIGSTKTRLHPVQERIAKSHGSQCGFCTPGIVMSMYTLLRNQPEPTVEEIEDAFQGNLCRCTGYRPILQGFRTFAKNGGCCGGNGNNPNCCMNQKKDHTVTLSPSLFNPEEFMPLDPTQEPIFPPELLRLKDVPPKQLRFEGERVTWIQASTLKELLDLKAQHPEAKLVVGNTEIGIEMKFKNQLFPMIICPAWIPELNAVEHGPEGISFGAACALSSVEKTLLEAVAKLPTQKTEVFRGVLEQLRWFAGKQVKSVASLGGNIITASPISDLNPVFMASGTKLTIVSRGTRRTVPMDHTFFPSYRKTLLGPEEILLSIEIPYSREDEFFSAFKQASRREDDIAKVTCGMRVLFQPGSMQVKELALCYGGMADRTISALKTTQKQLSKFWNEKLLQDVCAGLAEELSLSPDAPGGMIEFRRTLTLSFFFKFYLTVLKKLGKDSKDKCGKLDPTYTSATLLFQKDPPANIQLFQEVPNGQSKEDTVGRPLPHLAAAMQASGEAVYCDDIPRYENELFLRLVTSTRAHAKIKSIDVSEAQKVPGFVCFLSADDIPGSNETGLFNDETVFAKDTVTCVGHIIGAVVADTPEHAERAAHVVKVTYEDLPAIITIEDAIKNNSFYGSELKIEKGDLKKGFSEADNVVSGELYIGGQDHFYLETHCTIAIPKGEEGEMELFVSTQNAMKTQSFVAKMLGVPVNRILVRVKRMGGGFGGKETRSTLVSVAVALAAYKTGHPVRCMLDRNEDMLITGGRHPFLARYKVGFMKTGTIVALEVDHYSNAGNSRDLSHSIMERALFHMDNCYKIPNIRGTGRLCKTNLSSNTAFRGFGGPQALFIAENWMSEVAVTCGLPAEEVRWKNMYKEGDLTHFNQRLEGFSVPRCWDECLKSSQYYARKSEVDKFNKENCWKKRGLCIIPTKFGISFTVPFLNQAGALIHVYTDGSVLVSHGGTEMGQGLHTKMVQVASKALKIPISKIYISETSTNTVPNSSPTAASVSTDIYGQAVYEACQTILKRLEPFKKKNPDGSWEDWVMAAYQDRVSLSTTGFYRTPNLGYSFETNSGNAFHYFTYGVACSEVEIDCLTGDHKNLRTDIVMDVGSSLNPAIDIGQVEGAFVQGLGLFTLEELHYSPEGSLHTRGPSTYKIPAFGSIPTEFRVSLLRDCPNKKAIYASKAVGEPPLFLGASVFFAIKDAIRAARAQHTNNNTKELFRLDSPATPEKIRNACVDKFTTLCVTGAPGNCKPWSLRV

[3] = molecular target: Xanthine dehydrogenase/oxidase (Rattus norvegicus, UniProt P22985); assay: Inhibition of rat liver xanthine oxidase by spectrophotometry
Xanthine dehydrogenase/oxidase (Rattus norvegicus, UniProt P22985), sequence (P22985 whole entry): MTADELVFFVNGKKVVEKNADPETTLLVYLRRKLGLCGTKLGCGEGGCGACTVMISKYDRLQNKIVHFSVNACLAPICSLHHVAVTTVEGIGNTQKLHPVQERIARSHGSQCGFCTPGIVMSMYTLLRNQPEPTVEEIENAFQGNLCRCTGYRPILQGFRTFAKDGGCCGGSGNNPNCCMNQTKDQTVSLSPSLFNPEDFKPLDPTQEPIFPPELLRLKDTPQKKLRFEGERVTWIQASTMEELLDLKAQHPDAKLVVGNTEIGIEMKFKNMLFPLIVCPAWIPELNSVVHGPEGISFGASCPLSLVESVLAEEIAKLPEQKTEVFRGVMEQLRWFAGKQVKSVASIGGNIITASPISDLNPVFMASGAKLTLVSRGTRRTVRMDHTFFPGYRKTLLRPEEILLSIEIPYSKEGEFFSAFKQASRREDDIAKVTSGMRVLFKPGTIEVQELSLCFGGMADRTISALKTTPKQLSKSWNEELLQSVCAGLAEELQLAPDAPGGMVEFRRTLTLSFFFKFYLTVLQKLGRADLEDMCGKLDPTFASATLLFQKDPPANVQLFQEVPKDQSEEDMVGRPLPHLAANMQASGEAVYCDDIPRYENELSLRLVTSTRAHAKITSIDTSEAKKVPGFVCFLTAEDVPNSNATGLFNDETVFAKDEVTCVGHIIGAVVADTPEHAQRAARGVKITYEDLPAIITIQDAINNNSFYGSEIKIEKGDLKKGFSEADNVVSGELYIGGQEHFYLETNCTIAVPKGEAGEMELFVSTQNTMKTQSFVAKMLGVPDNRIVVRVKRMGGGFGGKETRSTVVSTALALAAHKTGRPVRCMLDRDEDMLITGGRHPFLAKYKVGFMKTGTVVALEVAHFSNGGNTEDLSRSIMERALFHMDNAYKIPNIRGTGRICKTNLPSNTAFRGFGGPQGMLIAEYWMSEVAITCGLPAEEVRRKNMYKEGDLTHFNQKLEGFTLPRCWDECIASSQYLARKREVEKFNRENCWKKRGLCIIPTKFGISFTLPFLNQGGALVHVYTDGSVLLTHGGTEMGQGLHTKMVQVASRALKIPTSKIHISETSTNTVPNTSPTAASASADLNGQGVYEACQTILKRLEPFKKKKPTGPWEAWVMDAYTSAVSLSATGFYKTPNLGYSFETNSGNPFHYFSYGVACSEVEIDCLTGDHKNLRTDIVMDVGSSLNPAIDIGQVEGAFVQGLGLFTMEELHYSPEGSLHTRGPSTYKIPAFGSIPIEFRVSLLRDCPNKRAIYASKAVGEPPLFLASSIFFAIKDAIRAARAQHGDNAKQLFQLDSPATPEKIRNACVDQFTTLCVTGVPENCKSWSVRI
Method in brief: as §1, with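 “compound. Uric acid read at 292 nm at 10 min intervals, ambient temperature. % inhibition versus control without compound; triplicates.” for “compound.”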

IC50 [1] [µM]	IC50 [2] [µM]	IC50 [3] [µM]	SMILES
1.73	1.8	1.76	Cc1ccc(OCc2nn3c(=O)cc(C)nc3s2)c(C)c1
–	2.5	2.03	Cc1cc(=O)n2nc(COc3ccc([N+](=O)[O-])cc3)sc2n1
0.269	0.269	0.289	COc1ccc(OCc2nn3c(=O)cc(C)nc3s2)cc1
–	–	0.555	Cc1cc(=O)n2nc(COc3ccccc3)sc2n1
–	–	2.56	Cc1cc(=O)n2nc(COc3cccc(Br)c3)sc2n1
0.423	0.461	0.449	Cc1cc(=O)n2nc(COc3ccc(Cl)cc3)sc2n1
2.24	–	–	Cc1cc(=O)n2nc(COc3ccc(F)cc3)sc2n1
0.346	0.326	0.362	Cc1cc(=O)n2nc(COc3ccccc3C)sc2n1
0.596	0.634	0.623	Cc1cc(=O)n2nc(COc3ccc(Cl)c(C)c3)sc2n1
1.67	–	1.98	Cc1cc(=O)n2nc(COc3cccc(F)c3)sc2n1
1.82	1.65	1.83	Cc1cc(=O)n2nc(COc3ccccc3Cl)sc2n1
–	–	6.18	Cc1cc(=O)n2nc(COc3cccc(Cl)c3)sc2n1
0.834	–	1.02	Cc1ccc(OCc2nn3c(=O)cc(C)nc3s2)cc1
–	–	0.59	Cc1cc(=O)n2nc(COc3ccccc3F)sc2n1
–	0.603	0.413	Cc1cc(=O)n2nc(COc3ccccc3Br)sc2n1
1.11	1.03	1.07	Cc1cccc(OCc2nn3c(=O)cc(C)nc3s2)c1
